From paper PMC10795913 (The Journal of Clinical Endocrinology and Metabolism, 2023)

Tests used:
[1] = Tirzepatide pharmacokinetics; type: in vivo, human
native GIP (nGIP) = target: T1, native GIP (nGIP) (Homo sapiens, UniProt P09681); experiment: Cross-reactive ADA binding to nGIP; type: in vivo; conditions: N = 5025
T1 sequence (P09681 52-93 limits assumed): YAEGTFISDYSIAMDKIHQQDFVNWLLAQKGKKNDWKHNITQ

native GLP-1 (nGLP-1) = experiment: Cross-reactive ADA binding to nGLP-1; type: in vivo, human; conditions: N = 5025
[2] = tested on: patients with type 2 diabetes; experiment: Injection site reactions by TE ADA status; type: in vivo, human
In short: (§1)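 Hypersensitivity or injection site reactions during the planned treatment period were tabulated by dose group. Patients were split by treatment-emergent ADA status (TE ADA+ vs TE ADA–). Analysis was descriptive and non-randomized.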

GIPR = target: T2, GIPR (Homo sapiens, UniProt P48546); experiment: Cell-based assay for NAb against TZP activity on GIPR; type: in vivo; conditions: N = 5025
T2 sequence (P48546 22-466): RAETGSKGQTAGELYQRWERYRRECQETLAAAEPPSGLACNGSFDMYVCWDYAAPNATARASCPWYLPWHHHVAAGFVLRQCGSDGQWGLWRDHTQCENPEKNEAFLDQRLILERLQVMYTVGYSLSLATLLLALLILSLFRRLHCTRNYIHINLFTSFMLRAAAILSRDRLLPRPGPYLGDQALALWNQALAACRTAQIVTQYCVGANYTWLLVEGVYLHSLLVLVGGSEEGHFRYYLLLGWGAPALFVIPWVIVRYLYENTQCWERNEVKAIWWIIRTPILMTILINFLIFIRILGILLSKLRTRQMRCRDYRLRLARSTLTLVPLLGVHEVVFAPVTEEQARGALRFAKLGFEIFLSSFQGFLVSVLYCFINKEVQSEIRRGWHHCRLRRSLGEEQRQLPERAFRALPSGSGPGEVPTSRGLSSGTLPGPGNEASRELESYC

[3] = tested on: patients with type 2 diabetes; experiment: Hypersensitivity reactions by TE ADA status; type: in vivo, human
In short: as §1

[4] = TZP 5 mg, TE ADA status not evaluable
[5] = TZP 10 mg, TE ADA status not evaluable
[6] = TZP all doses, TE ADA status not evaluable

CC[C@H](C)[C@H](NC(=O)[C@H](CC(C)C)NC(=O)[C@H](Cc1c[nH]c2ccccc12)NC(=O)[C@H](CCC(N)=O)NC(=O)[C@@H](NC(=O)[C@H](Cc1ccccc1)NC(=O)[C@H](C)NC(=O)[C@H](CCCCNC(=O)COCCOCCNC(=O)COCCOCCNC(=O)CC[C@H](NC(=O)CCCCCCCCCCCCCCCCCCC(=O)O)C(=O)O)NC(=O)[C@H](CCC(N)=O)NC(=O)[C@H](C)NC(=O)[C@@H](NC(=O)[C@H](CCCCN)NC(=O)[C@H](CC(=O)O)NC(=O)[C@H](CC(C)C)NC(=O)C(C)(C)NC(=O)[C@@H](NC(=O)[C@H](CO)NC(=O)[C@H](Cc1ccc(O)cc1)NC(=O)[C@H](CC(=O)O)NC(=O)[C@H](CO)NC(=O)[C@@H](NC(=O)[C@H](Cc1ccccc1)NC(=O)[C@@H](NC(=O)CNC(=O)[C@H](CCC(=O)O)NC(=O)C(C)(C)NC(=O)[C@@H](N)Cc1ccc(O)cc1)[C@@H](C)O)[C@@H](C)O)[C@@H](C)CC)[C@@H](C)CC)C(C)C)C(=O)N[C@@H](C)C(=O)NCC(=O)NCC(=O)N1CCC[C@H]1C(=O)N[C@@H](CO)C(=O)N[C@@H](CO)C(=O)NCC(=O)N[C@@H](C)C(=O)N1CCC[C@H]1C(=O)N1CCC[C@H]1C(=O)N1CCC[C@H]1C(=O)N[C@@H](CO)C(N)=O [tirzepatide]
Apparent clearance (CL/F): effect of ADA status or ADA titer ([1]; graphical comparison, ADA detected vs not detected and by titer): not affected
Relationship between NAb and TZP concentration ([1]; in vivo): No relationship
Cross-reactive binding ADA to nGIP (native GIP (nGIP); baseline): 97 (1.9) n (%)
Cross-reactive binding ADA to nGIP (native GIP (nGIP); postbaseline): 1705 (33.9) n (%)
Cross-reactive binding ADA to nGLP-1 (native GLP-1 (nGLP-1); baseline): 34 (0.7) n (%)
Cross-reactive binding ADA to nGLP-1 (native GLP-1 (nGLP-1); postbaseline): 716 (14.2) n (%)
Injection site reactions, % [2, 4]: 0.06%
Injection site reactions, m (number of patients with specified reaction) [2, 4]: 1
Injection site reactions, % ([2]; TZP 5 mg, TE ADA+, n 815): 3.07%
Injection site reactions, m (number of patients with specified reaction) ([2]; TZP 5 mg, TE ADA+, n 815): 25
Injection site reactions, % ([2]; TZP 5 mg, TE ADA–, n 855): 0.82%
Injection site reactions, m (number of patients with specified reaction) ([2]; TZP 5 mg, TE ADA–, n 855): 7
Injection site reactions, % [2, 5]: 0.06%
Injection site reactions, m (number of patients with specified reaction) [2, 5]: 1
Injection site reactions, % ([2]; TZP 10 mg, TE ADA+, n 858): 4.43%
Injection site reactions, m (number of patients with specified reaction) ([2]; TZP 10 mg, TE ADA+, n 858): 38
Injection site reactions, % ([2]; TZP 10 mg, TE ADA–, n 812): 0.86%
Injection site reactions, m (number of patients with specified reaction) ([2]; TZP 10 mg, TE ADA–, n 812): 7
Injection site reactions, m (number of patients with specified reaction) ([2]; TZP 15 mg, TE ADA status not evaluable): 0
Injection site reactions, % ([2]; TZP 15 mg, TE ADA+, n 897): 6.24%
Injection site reactions, m (number of patients with specified reaction) ([2]; TZP 15 mg, TE ADA+, n 897): 56
Injection site reactions, % ([2]; TZP 15 mg, TE ADA–, n 788): 0.51%
Injection site reactions, m (number of patients with specified reaction) ([2]; TZP 15 mg, TE ADA–, n 788): 4
Injection site reactions, % [2, 6]: 0.04%
Injection site reactions, m (number of patients with specified reaction) [2, 6]: 2
Injection site reactions, % ([2]; TZP all doses, TE ADA+, n 2570): 4.63%
Injection site reactions, m (number of patients with specified reaction) ([2]; TZP all doses, TE ADA+, n 2570): 119
Injection site reactions, % ([2]; TZP all doses, TE ADA–, n 2455): 0.73%
Injection site reactions, m (number of patients with specified reaction) ([2]; TZP all doses, TE ADA–, n 2455): 18
Severity of injection site reactions ([2]; all events): nonserious and nonsevere
Patients who discontinued study drug because of injection site reactions ([2]; all were TE ADA+): Four
NAb against TZP activity on GIP R (GIPR; baseline): 2 (<0.1) n (%)
NAb against TZP activity on GIP R (GIPR; postbaseline): 94 (1.9) n (%)
Hypersensitivity reactions, % ([3]; TZP 5 mg, TE ADA+, n 815): 3.93%
Hypersensitivity reactions, m (number of patients with specified reaction) ([3]; TZP 5 mg, TE ADA+, n 815): 32
Hypersensitivity reactions, % ([3]; TZP 5 mg, TE ADA–, n 855): 3.04%
Hypersensitivity reactions, m (number of patients with specified reaction) ([3]; TZP 5 mg, TE ADA–, n 855): 26
Hypersensitivity reactions, % ([3]; TZP 10 mg, TE ADA+, n 858): 3.61%
Hypersensitivity reactions, m (number of patients with specified reaction) ([3]; TZP 10 mg, TE ADA+, n 858): 31
Hypersensitivity reactions, % ([3]; TZP 10 mg, TE ADA–, n 812): 3.2%
Hypersensitivity reactions, m (number of patients with specified reaction) ([3]; TZP 10 mg, TE ADA–, n 812): 26
Hypersensitivity reactions, % ([3]; TZP 15 mg, TE ADA+, n 897): 4.79%
Hypersensitivity reactions, m (number of patients with specified reaction) ([3]; TZP 15 mg, TE ADA+, n 897): 43
Hypersensitivity reactions, % ([3]; TZP 15 mg, TE ADA–, n 788): 2.66%
Hypersensitivity reactions, m (number of patients with specified reaction) ([3]; TZP 15 mg, TE ADA–, n 788): 21
Hypersensitivity reactions, % ([3]; TZP all doses, TE ADA+, n 2570): 4.12%
Hypersensitivity reactions, m (number of patients with specified reaction) ([3]; TZP all doses, TE ADA+, n 2570): 106
